Screens deposited in PubChem BioAssay by Broad Institute.
GASC1 inh: inhibitors of GASC-1 (KDM4C) histone demethylase, primary screen, biochemical, single concentration HTS | Lysine-specific demethylase 4C (Homo sapiens), Q9H3R0 | GST-KDM4C 2-372, H3K9me3 peptide, LANCE TR-FRET | inhibition, % at 12.5 µM | 96,000 compounds, 0.15% hits | AID 720574, 2013;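 active = mean replicate inhibition above about 25%, with at least 55% of replicates also reaching it, limit read from the data, passing the limit was not always enough; inconclusive = only one of those two conditions met; inactive = neither condition met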
Target sequence (Q9H3R0 2-372 limits assumed): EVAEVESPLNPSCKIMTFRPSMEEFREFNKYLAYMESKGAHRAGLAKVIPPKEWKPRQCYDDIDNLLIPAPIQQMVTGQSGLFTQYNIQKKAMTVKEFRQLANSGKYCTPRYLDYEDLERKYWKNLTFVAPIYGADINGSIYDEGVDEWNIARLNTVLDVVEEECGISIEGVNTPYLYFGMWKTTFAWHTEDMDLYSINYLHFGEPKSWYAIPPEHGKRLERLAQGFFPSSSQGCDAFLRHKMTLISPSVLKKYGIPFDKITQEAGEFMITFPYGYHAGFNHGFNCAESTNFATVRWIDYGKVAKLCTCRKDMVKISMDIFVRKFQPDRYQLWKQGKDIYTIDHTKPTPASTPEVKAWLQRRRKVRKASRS
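Material: GST-tagged GASC-1 (JMJD2C) catalytic fragment, aa 2-372. Input: enzyme final amount 10 nM. Medium: HEPES buffer, pH 7.5, plus ascorbate. Reagent: H3K9me3 peptide substrate, Fe(II), 2-oxoglutarate. Doses: single dose. Times: reaction 30 min RT, detection step 1 h RT. Measured by: LANCE TR-FRET. Evaluation: Fall in 671/618 emission ratio as inhibition.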
IDH1 R132H inh: inhibitors of IDH1 R132H reductase, primary screen, biochemical, plate reader, single point | diaphorase/resazurin fluorescence, 60 min | inhibition, % at 10 µM | 70,000 compounds, 0.18% hits | Isocitrate dehydrogenase [NADP] cytoplasmic (Homo sapiens), O75874 | AID 624101, 2012; in the data active = inhibition above about 34%; inconclusive = no clear call, values can overlap the other calls; inactive = below about 11%
Target sequence (O75874 whole entry R132H): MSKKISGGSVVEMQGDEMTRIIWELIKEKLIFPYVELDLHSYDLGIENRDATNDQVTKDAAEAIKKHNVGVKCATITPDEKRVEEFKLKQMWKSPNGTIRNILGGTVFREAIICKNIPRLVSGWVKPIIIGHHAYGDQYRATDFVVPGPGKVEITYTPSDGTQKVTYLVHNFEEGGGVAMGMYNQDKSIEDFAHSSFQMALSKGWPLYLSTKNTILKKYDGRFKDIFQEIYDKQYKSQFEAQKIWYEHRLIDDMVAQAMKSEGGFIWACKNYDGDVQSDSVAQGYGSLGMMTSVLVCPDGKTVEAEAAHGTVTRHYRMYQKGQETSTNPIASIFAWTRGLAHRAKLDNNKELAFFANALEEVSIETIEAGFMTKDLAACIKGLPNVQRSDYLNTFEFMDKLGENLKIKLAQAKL
T cruzi growth-1: T. cruzi intracellular proliferation inhibitors, primary screen, cell-based, beta-gal Tulahuen parasites, NIH3T3 host, luminescence | 77,000 compounds, 5.9% hits | T. cruzi beta-gal in NIH3T3, GalScreen luminescence, 90 h | inhibition, % at 8.34 µM | AID 624255, 2012;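 active = mean inhibition above about 93%, with at least 55% of replicates each passing it, limit read from the data, passing the limit was not always enough; inconclusive = only one of those two conditions holds; inactive = neither condition holds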
T cruzi growth-2: T. cruzi intracellular proliferation inhibitors, confirmation, cell-based, NIH3T3 host, beta-gal parasite, luminescence, cherry-pick; shares compounds with T cruzi growth-1; T. cruzi beta-gal in NIH3T3, GalScreen luminescence, 90 h; inhibition, % at 8.35 µM; 5,600 compounds, 72% hits; AID 651739, 2012;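 active = mean replicate inhibition above about 95% and at least 55% of replicates individually reaching it, limit read from the data; inconclusive = only one of the two criteria is met; inactive = neither criterion is met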
T cruzi growth-3: inhibitors of intracellular T. cruzi replication, confirmation, NIH3T3 host cells, beta-gal parasites, cherry-pick, set 2; shares compounds with T cruzi growth-1; T. cruzi beta-gal in NIH3T3, GalScreen luminescence, 90 h; inhibition, % at 2.09 µM; 5,600 compounds, 21% hits; AID 651740, 2012;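 active = mean inhibition above about 95%, with at least 55% of replicates also reaching it, limit read from the data; inconclusive = meets just one of the two conditions; inactive = meets neither condition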
NIH3T3 tox: cytotoxicity in mouse NIH/3T3 fibroblasts, confirmation, cytotoxicity control for T. cruzi proliferation inhibitor project, cell-based, cherry-pick, single point; NIH/3T3 viability, CellTiter-Glo ATP luminescence, 90 h; shares compounds with T cruzi growth-1; cytotoxicity (signal decrease), % at 8.35 µM; 5,600 compounds, 14% hits;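 active = mean signal decrease across replicates above about 35% based on untreated-well scatter, with enough replicates individually passing, limit read from the data; inconclusive = no rule stated though some were filed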
NIH3T3 tox 2: NIH/3T3 fibroblast cytotoxicity, confirmation, cytotoxicity control, cell-based, cherry-pick, single point, set 2. shares compounds with T cruzi growth-1. NIH/3T3 viability, CellTiter-Glo ATP luminescence, 90 h. inhibition, % at 24.9 µM. 5,600 compounds, 56% hits. AID 651744, 2012;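 active = mean loss of cell viability signal at or above a set limit, and enough replicates individually reaching it; inconclusive = meets only the mean limit or only the replicate share; inactive = meets neither condition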
Large screens that a line does not name were inactive (follow-up assays come after a bar, where shown). This excerpt belongs to a sample that is enriched for hits.

COCC(=O)Nc1ccc2c(c1)OC[C@@H](C)N(C(=O)c1ccncc1)C[C@H](C)[C@@H](OC)CN(C)C2=O	none
C[C@@H]1CN([C@@H](C)CO)C(=O)c2cccc(NC(=O)c3ccncc3)c2O[C@@H]1CN(C)Cc1ccc2c(c1)OCO2	none
C[C@@H]1CN([C@H](C)CO)C(=O)c2cc(NC(=O)Nc3cccc4ccccc34)ccc2O[C@@H](C)CCCCO[C@@H]1CN(C)C(=O)NC1CCCCC1	none
CCSc1ccccc1C(=O)Nc1ccc(S(=O)(=O)Nc2ncccn2)cc1	none (no result: GASC1 inh, T cruzi growth-1)
CCC(=O)N(C)C[C@@H]1Oc2cc(C#CC3CCCCC3)ccc2S(=O)(=O)N([C@H](C)CO)C[C@H]1C	none (no result: IDH1 R132H inh)
COc1ccc(S(=O)(=O)N(C)C[C@@H]2Oc3ncc(-c4cc5ccccc5o4)cc3C(=O)N([C@H](C)CO)C[C@@H]2C)cc1	none (no result: GASC1 inh)
N#Cc1ccc(-c2ccc([C@H]3[C@H](CO)N4CCCCN(C(=O)Nc5ccc(F)cc5)C[C@@H]34)cc2)cc1	none (no result: IDH1 R132H inh)
CCCCN(CC)C(=O)Cn1c(=O)n(Cc2ccccc2Cl)c(=O)c2cc(OC)c(OC)cc21	none (no result: GASC1 inh, T cruzi growth-1)
Cc1cccc(S(=O)(=O)N2CCCCN3[C@@H](CO)[C@H](c4ccc(-c5ccncc5)cc4)[C@@H]3C2)c1	T cruzi growth-1 98.5 (no result: IDH1 R132H inh) | T cruzi growth-2 107.1 | T cruzi growth-3 inactive | NIH3T3 tox inactive | NIH3T3 tox 2 46.2
CC(=O)c1ccc(NC(=O)CNS(=O)(=O)c2cccc(Cl)c2)cc1	none (no result: GASC1 inh, T cruzi growth-1)
CO[C@H]1CN(C)C(=O)c2ccc(NC(=O)C3CCC3)cc2OC[C@@H](C)N(CC2CCCCC2)C[C@@H]1C	T cruzi growth-1 inconclusive | T cruzi growth-2 107 | T cruzi growth-3 inactive | NIH3T3 tox inactive | NIH3T3 tox 2 103
OC[C@@H]1[C@H](c2ccc(/C=C/c3ccccc3)cc2)[C@H]2CN(Cc3cccnc3)CCCCN12	none (no result: IDH1 R132H inh)
O=C(Nc1ccc(F)cc1)N1CCCCN2[C@H](C1)[C@H](c1ccc(-c3cccc(F)c3)cc1)[C@@H]2CO	T cruzi growth-1 116 (no result: IDH1 R132H inh) | T cruzi growth-2 109 | T cruzi growth-3 inactive | NIH3T3 tox inactive | NIH3T3 tox 2 79
COc1ccc(NC(=O)Nc2ccc3c(c2)C(=O)N([C@@H](C)CO)C[C@H](C)[C@H](CN(C)Cc2ccccc2)OCCCC[C@@H](C)O3)cc1	none (no result: IDH1 R132H inh)
CCC(=O)N(C)C[C@@H]1Oc2cc(C#CC3CCCCC3)ccc2S(=O)(=O)N([C@@H](C)CO)C[C@H]1C	T cruzi growth-1 114 (no result: IDH1 R132H inh) | T cruzi growth-2 98 | T cruzi growth-3 inactive | NIH3T3 tox inactive | NIH3T3 tox 2 80
C[C@H]1CN([C@@H](C)CO)C(=O)c2cccc(NC(=O)c3ccncc3)c2O[C@@H]1CN(C)Cc1ccc2c(c1)OCO2	T cruzi growth-1 99.9 | T cruzi growth-2 inactive | T cruzi growth-3 inactive | NIH3T3 tox inactive | NIH3T3 tox 2 inactive
CN(C)C(=O)c1ccc(-c2ccc([C@H]3[C@H](C#N)N(C(=O)C4CCC4)[C@H]3CO)cc2)cc1	none (no result: IDH1 R132H inh)
CN(C)C(=O)c1ccc(-c2ccc([C@@H]3[C@@H](C#N)N(C(=O)C4CCOCC4)[C@H]3CO)cc2)cc1	T cruzi growth-1 98 (no result: IDH1 R132H inh) | T cruzi growth-2 inactive | T cruzi growth-3 inactive | NIH3T3 tox inactive | NIH3T3 tox 2 inactive
COC(=O)c1ccc(Cl)c(NC(=O)CSc2nc3c(c(C(F)(F)F)n2)CCCC3)c1	none (no result: GASC1 inh, T cruzi growth-1)
O=C(C[C@@H]1CC[C@H]2[C@@H](COC[C@@H](O)CN2S(=O)(=O)c2cccc(Cl)c2)O1)Nc1ccc(-c2ccccc2)cc1	T cruzi growth-1 110 (no result: IDH1 R132H inh) | T cruzi growth-2 101 | T cruzi growth-3 inactive | NIH3T3 tox inactive | NIH3T3 tox 2 103
COc1ccc(S(=O)(=O)N2CC[C@H]3[C@H](CO)Nc4ccc(-c5ccccc5F)cc4[C@H]32)cc1	none (no result: IDH1 R132H inh)
C[C@@H]1CN([C@@H](C)CO)C(=O)c2cc(NC(=O)Cc3ccccc3)ccc2O[C@@H](C)CCCCO[C@@H]1CN(C)S(=O)(=O)c1ccc(Cl)cc1	T cruzi growth-1 111 (no result: IDH1 R132H inh) | T cruzi growth-2 101 | T cruzi growth-3 inactive | NIH3T3 tox inactive | NIH3T3 tox 2 inactive
COc1ccc(NC(=O)Nc2ccc3c(c2)C(=O)N([C@@H](C)CO)C[C@H](C)[C@@H](CN(C)Cc2ccc4c(c2)OCO4)OCCCC[C@@H](C)O3)cc1	none
C[C@H](CO)N1C[C@H](C)[C@@H](CN(C)C(=O)Nc2ccc3c(c2)OCO3)Oc2cc(C#Cc3ccccc3)ccc2S1(=O)=O	T cruzi growth-1 131 | T cruzi growth-2 104 | T cruzi growth-3 inactive | NIH3T3 tox inactive | NIH3T3 tox 2 inactive
CN1c2ccc(-c3cccc(C#N)c3)cc2[C@H]2[C@H](CCN2S(=O)(=O)c2ccc(F)cc2)[C@@H]1CO	T cruzi growth-1 96.0 (no result: IDH1 R132H inh) | T cruzi growth-2 102.4 | T cruzi growth-3 inactive | NIH3T3 tox inactive | NIH3T3 tox 2 inactive
OC[C@H]1[C@@H](c2ccc(C#Cc3ccccc3)cc2)[C@@H]2CN(Cc3cncnc3)CCCCN12	none (no result: IDH1 R132H inh)
C[C@H](CO)N1C[C@H](C)[C@@H](CN(C)C(=O)Nc2ccc(F)cc2)OCCCC[C@H](C)Oc2ccc(NC(=O)Nc3ccccc3)cc2C1=O	T cruzi growth-1 114 | T cruzi growth-2 110 | T cruzi growth-3 inactive | NIH3T3 tox inactive | NIH3T3 tox 2 inactive
CN1C(=O)c2cc(NC(=O)C3CCC3)ccc2OC[C@H]2O[C@H](CC(=O)NCc3ccccc3F)CC[C@@H]21	none (no result: IDH1 R132H inh, T cruzi growth-1)
COc1ccccc1-c1cn(CC[C@H]2CC[C@@H](NC(=O)c3cnccn3)[C@H](CO)O2)nn1	none
O=C(Nc1ccc(F)cc1)N1CCCCN2[C@H](CO)[C@H](c3ccc(-c4cccc(F)c4)cc3)[C@H]2C1	none (no result: IDH1 R132H inh)
COCCNC(=O)C[C@H]1CC[C@H]2[C@@H](COC[C@H](O)CN2Cc2cccc(-c3ccncc3)c2)O1	none (no result: IDH1 R132H inh)
COc1cc([N+](=O)[O-])ccc1NC(=O)CSc1nc(C)cc(-c2ccc(Cl)cc2)n1	none (no result: GASC1 inh, T cruzi growth-1)
